Only some compounds are listed: those with a hit (about 27% of all), similar ones and a draw of the others.
CYP2C9 inh: human CYP2C9 inhibition; inhibition, % at 5 µM; AID 777; 20% of 96,000 active; CYP2C9 Supersomes, luciferin-H conversion, luminescence; P11712;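 active = blocking of liver enzyme CYP2C9 beyond about 50% at 5 µM, limit read from the data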
Target sequence (P11712 whole entry, looked up): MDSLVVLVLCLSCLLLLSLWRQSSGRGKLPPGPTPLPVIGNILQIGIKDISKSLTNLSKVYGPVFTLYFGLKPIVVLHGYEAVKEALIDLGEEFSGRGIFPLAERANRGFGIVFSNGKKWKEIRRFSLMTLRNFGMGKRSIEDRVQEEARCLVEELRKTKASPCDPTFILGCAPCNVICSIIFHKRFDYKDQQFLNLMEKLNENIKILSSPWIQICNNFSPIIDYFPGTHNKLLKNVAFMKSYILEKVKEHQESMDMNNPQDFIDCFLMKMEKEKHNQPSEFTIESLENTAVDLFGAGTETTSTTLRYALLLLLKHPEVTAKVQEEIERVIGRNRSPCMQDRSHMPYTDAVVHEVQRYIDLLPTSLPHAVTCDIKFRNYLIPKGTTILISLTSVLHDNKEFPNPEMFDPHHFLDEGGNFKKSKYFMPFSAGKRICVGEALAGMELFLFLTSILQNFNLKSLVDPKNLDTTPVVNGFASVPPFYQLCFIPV
CYP2C19 activ: cytochrome P450 2C19 (human) activation | recombinant CYP2C19, luciferin-H EGE luminescence; stronger effect = higher value; 0 = fully inhibited enzyme, 1 = untreated enzyme | 96,000 tested, under 10 active | activation factor at 5 µM | AID 1025;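 active = activation factor of at least 2 at 5 µM in the primary screen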;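 also: 0 = wells with 2.5 mM tranylcypromine and 1 = vehicle-only wells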
Cav32 inh: human Cav3.2 channel inhibition, primary screen; O95180; Cav3.2-expressing cells, Fluo-4 calcium fluorescence FDSS; stronger effect = lower value; B-score at 10 µM; 4% of 100,000 active;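 active = single-dose well whose peak fluorescence ratio is a statistical outlier from its plate by either plate-standardised score or position-corrected B-score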
HIV Rev-RRE inh: disrupts HIV-1 Rev binding to RRE RNA | inhibition, % at 8 µM | 0.79% of 97,000 active | Rev peptide-RRE RNA binding, FRET;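 active = inhibition above the screen-wide mean plus 3 SD, cut at about 35% in these data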;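 also: 0% = median DMSO wells and 100% = median Neomycin B control wells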
Target sequence (P05866 whole entry, looked up): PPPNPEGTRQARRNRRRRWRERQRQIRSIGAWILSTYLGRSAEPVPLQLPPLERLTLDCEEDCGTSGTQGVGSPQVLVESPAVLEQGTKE
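Test system: Cy5-tagged RRE RNA duplex with fluorescein-tagged Rev peptide; Probe or stimulus: labelled Rev peptide; Schedule: 5 min preincubation and 15 min binding, 25 °C; Signal: FRET fluorescence readout; Evaluation: % inhibition from 671/540 nm acceptor-to-donor ratio, scaled between controls; Control set: DMSO and neomycin B.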
CYP2C9 act: increases human cytochrome P450 2C9 activity; P11712; recombinant CYP2C9, luciferin-H conversion, luminescence; stronger effect = higher value; factor 1 = untreated enzyme, 0 = blocked; activation factor at 5 µM; 1.4% of 96,000 active; AID 1024;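 active = activation factor of 2 or more for CYP2C9 at a 5 µM dose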;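 also: 0 = sulfaphenazole-blocked wells and 1 = vehicle-only wells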
CYP2C19 inh: blocks human cytochrome P450 2C19; P33261; CYP2C19 Supersomes, luciferin-H EGE luminescence, 30 min; inhibition, % at 5 µM; 21% of 96,000 active; AID 778;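 active = CYP2C19 inhibition above a set limit at 5 µM in the primary screen, cut at about 50% in these data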;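 also: plate controls were negative control wells for no effect and 2.5 mM tranylcypromine positive control for full effect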
* marks the source's active call; other numbers are inactive results; . = not tested or not shown.

SMILES	CYP2C9 inh	CYP2C19 activ	Cav32 inh	HIV Rev-RRE inh	CYP2C9 act	CYP2C19 inh
CCC(C)NC(=O)CCNS(=O)(=O)c1ccc(Br)cc1 (configuration not stated)	-116	0.5	0.7	.	2.2*	49
O=C(CSc1nc2ccccc2s1)CSc1nc2ccccc2s1	32	1	-0.062	7	0.7	-1
COc1ccc(CCN2C(=O)C3C4C=CC(C4)C3C2=O)cc1OC (configuration not stated)	-6	0.4	-0.052	1	1.1	57*
Cc1cc(Cl)ccc1NC(=S)NCc1ccc(Cl)cc1	52*	0.5	0.1	2	0.5	52*
CC(=O)O[C@@H]1[C@@]2(C)O[C@H]2CC[C@]23O[C@H]2[C@H](OC3=O)C2=C(C)C(=O)O[C@@]21O	.	.	-0.46	.	.	.
S=C(c1ccc(-c2cccc(Cl)c2)o1)N1CCOCC1	16	0.5	-1.9	.	0.8	50*
C#CC(=O)N(c1cc(OC)ccc1OC)C(C(=O)NC1CCCC1)c1cccs1 (configuration not stated)	25	0.7	-0.66	6	0.8	28
COc1ccc(CN2CCCC2C(=O)Nc2ccc(OC)c(OC)c2)cc1OC (configuration not stated)	50	0.5	0.41	2	0.5	54*
CC(=NCc1ccco1)c1c(C)[nH]n(-c2nc3ccccc3s2)c1=O	10	1	-0.21	2	0.9	2
COc1ccc(-c2nc(SC)n(C)c(=O)c2C#N)cc1OC	95*	0.8	1.9	.	0.1	24
CCCCNC(=O)COC(=O)c1ccc(NS(=O)(=O)c2ccc3c(c2)OCCO3)cc1	91*	0.7	0.67	4	0.1	31
CCOC(=O)Cc1c(C)nc2c(-c3ccc(OC)cc3)c(C)nn2c1C	40	0.8	0.26	11	0.6	18
COC(=O)c1cc(OC)c(OC)cc1NC(=O)c1ccc(C)cc1	51*	0.6	-1.7	2	0.5	42
CC1Cc2ccccc2N1S(=O)(=O)c1cccc2nsnc12 (configuration not stated)	99*	0.2	-1.4	9	0	79*
CCCCN(CC)C(=O)CSc1cc(=O)n(C)c2ccccc12	-30	0.4	0.0067	2	1.3	64*
CCC(=O)Nc1ccc2c(c1)ncn2-c1ccc(OC)cc1	.	.	0.81	7	.	.
CC1OC(Oc2ccc3ccc(=O)oc3c2-c2c(O)ccc3cc(Oc4ccc5ccc(=O)oc5c4)c(=O)oc23)C(O)C(O)C1O (configuration not stated)	.	.	0.22	.	.	.
Cc1c(CCO)c(=O)n(C)n1C(=O)c1ccc(F)cc1	2	0.7	0.88	-7	1	26
O=C1CC(Sc2ncccn2)C(=O)N1c1ccccc1C(F)(F)F (configuration not stated)	5	0.4	0.76	5	0.9	59*
Cc1cccc(N2CCN(C(=O)Cn3cccc3C(=O)c3ccccc3)CC2)c1C	-20	0.6	-3	2	1.2	42
COC(=O)C(N)CCCCN (configuration not stated)	.	.	0.27	.	.	.
CCc1cc(C)cc(OCCNC(=O)c2ncn[nH]2)c1	-66	0.5	0.37	3	1.7	49
O=C(NCCn1cc(SCc2ccc(F)cc2)c2ccccc21)c1c(F)cccc1F	.	.	-0.013	.	.	.
COc1ccc(-c2cnc(SCC(=O)Nc3nc(C(C)(C)C)cs3)n2Cc2ccco2)cc1	.	.	-5.7*	5	.	.
CCOC(=O)C1CCCN(c2ncnc3c2oc2ccccc23)C1 (configuration not stated)	46	0.3	-2.2	10	0.5	69*
SMILES	CYP2C9 inh	CYP2C19 activ	Cav32 inh	HIV Rev-RRE inh	CYP2C9 act	CYP2C19 inh
C=CCn1c(-c2ccc(OC)cc2)nc2ccccc21	76*	0.3	-0.84	9	0.2	73*
CC(NS(=O)(=O)c1ccc(F)cc1)C(c1cccs1)N1CCN(C)CC1 (configuration not stated)	.	.	0.41	8	.	.
CCOC(=O)c1c(NC(=O)Cc2cccs2)sc(C(=O)N2CCCCC2)c1C	65*	0.3	-2.7	6	0.3	65*
CC1CN(S(=O)(=O)c2ccc(NC(=O)CCCN3C(=O)c4ccccc4C3=O)cc2)CC(C)O1 (configuration not stated)	50*	0.7	1.1	12	0.5	28
Oc1oc(-c2ccccc2)nc1C=NCc1ccccc1	69*	0.2	-1.3	8	0.3	78*
O=C(OCCN(C1=NS(=O)(=O)c2ccccc21)c1ccccc1Cl)c1ccc(Cl)cc1	87*	0.6	-3.2	19	0.1	44
COCc1nnc(NS(=O)(=O)c2ccc([N+](=O)[O-])cc2)s1	82*	1.2	0.46	0	0.2	-20
CC(C)Cc1nc(N2CCN(C(=O)c3ccco3)CC2)c(C#N)c2c1CCC2	98*	0	-7.9*	7	0	99*
CC(=O)c1c(C)[nH]c(C(=O)OC2CCCCC2=O)c1C (configuration not stated)	18	0.7	-0.046	-3	0.8	26
CCOC(=O)C1=C(C)NC(=O)NC1c1ccco1 (configuration not stated)	-2	1.1	1.5	.	1	-13
O=C(COc1ccccc1)N1CCN(S(=O)(=O)c2cccs2)CC1	30	0.4	-0.089	.	0.7	64*
COc1ccc(S(=O)(=O)Nc2nc3ccccc3s2)cc1	50*	0.9	-1.5	6	0.5	8
CCC1CCCCN1C(=O)c1c[nH]c2ccc(S(=O)(=O)N(C)c3ccc(Cl)cc3)cc2c1=O (configuration not stated)	83*	0.3	-1.8	6	0.2	74*
COc1ccc(OC)c(N(CC(=O)N2CCN(c3cc(Cl)ccc3C)CC2)S(C)(=O)=O)c1	-20	0.8	-2.9	-6	1.2	19
COc1cc(C(C)=O)ccc1OC(=O)C(C)N1C(=O)c2ccccc2C1=O (configuration not stated)	54*	0.6	-0.61	10	0.5	37
COC(=O)c1cc(-c2ccccc2)n(CCN)c1C	.	.	-0.31	.	.	.
O=C(CC(=O)N1CCN(c2ccccn2)CC1)Nc1ccc2nc3n(c(=O)c2c1)CCCCC3	78*	0.7	.	4	0.2	28
N#Cc1c(N)nc(SCC(=O)NC2CCCCC2)c(C#N)c1-c1ccc(Cl)cc1	-10	1.1	-0.025	7	1.1	-5
COc1cnc(-c2ccccn2)nc1Oc1cccc(Cl)c1	8	0.9	-0.13	2	0.9	11
CCOC(=O)N1CCN(S(=O)(=O)N(C)C)CC1	-8	0.9	.	10	1.1	10
O=C(CCSc1nnc(-c2ccncc2)o1)Nc1ccc(Cl)cc1	84*	0	.	5	0.2	96*
Cc1nc(SCc2ccccc2C)n[nH]1	17	0.5	1.3	4	0.8	49
Cc1cc(C)c(C(=O)c2ccc(C(=O)N(C(C)C)C(C)C)cc2)c(C)c1	82*	0.1	-5.1	9	0.2	86*
CCOC(=O)CN(C(=O)CSc1nnc(COc2ccc(OC)cc2)n1C)c1ccccc1	35	1.1	0.58	4	0.6	-8
C/C(=N/NC(N)=S)c1ccccc1[N+](=O)[O-]	-3	1	-0.026	5	1	-1
Cc1ccc(CNC(N)=S)cc1	-6	0.9	1.1	1	1.1	6

High-throughput results as filed in PubChem.
